Test results reported in article PMC4261236 (Journal of Medicinal Chemistry, 2014).

Assays:
[1] = test system: sstr2-transfected HCT116 cells; assay: Cell internalization assay; assay type: cell-based, Human; conditions: for maximum internalized tracer: after 2 h at 37 °C, 4 nM tracer
Method in brief: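 sstr2-transfected HCT116 cells (Iscove's, 10% FBS, 1 mM Zeocin) in 12-well plates with 64Cu-labelled tracer at 4 nM final (labelled at >98% yield, used without purification). Surface-bound and internalized activity gamma-counted at 15, 30, 60, 120 and 240 min. Nonspecific binding from 1000-fold excess Y3-TATE. Values normalized to added activity and to BCA protein (%ID/mg).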

[2] = test system: sstr2-transfected HCT116 tumor-bearing mice; assay: Small animal PET/CT imaging; assay type: in vivo; conditions: 2 h p.i.; for tumor SUV: PET/CT; for tumor SUV, blocked: unlabeled Y3-TATE co-injected to block
[3] = test system: sstr2-transfected HCT116 tumor-bearing female nu/nu mice; assay: Biodistribution in tumor-bearing mice; assay type: in vivo; conditions: for tumor uptake blocked by co-injected Y3-TATE: 4 h p.i., 20 μg Y3-TATE co-injected; for blood clearance (in words): 1 to 4 h p.i.
[4] = Biodistribution in tumor-bearing mice; assay type: in vivo; conditions: mouse, liver, intravenous, 1.85 MBq

| Compound | maximum internalized tracer [1] [%ID/mg] | tumor SUV [2] | tumor SUV, blocked [2] | tumor-to-blood ratio (in words) ([3]; 1, 4 and 24 h p.i.) | tumor uptake (in words) ([3]; 4 and 24 h p.i.) | tumor uptake blocked by co-injected Y3-TATE [3] [%] | blood clearance (in words) [3] | liver uptake (in words) ([3]; 4 and 24 h p.i.) | tissue uptake at 24 h [4] [%ID/g] | internalization (in words) ([1]; 37 °C, up to 4 h) | liver uptake (in words) ([3]; 1 h p.i.) |
| --- | --- | --- | --- | --- | --- | --- | --- | --- | --- | --- | --- |
| C[C@@H](O)[C@H](NC(=O)[C@@H]1CSSC[C@H](NC(=O)[C@@H](Cc2ccccc2)NC(=O)CCCCCn2nnc3c2-c2ccccc2N(C(=O)CCNC(=O)CN2CCCN4CCN(CCCN(CP(=O)(O)O)CC4)CC2)Cc2ccccc2-3)C(=O)N[C@@H](Cc2ccc(O)cc2)C(=O)N[C@H](Cc2c[nH]c3ccccc23)C(=O)N[C@@H](CCCCN)C(=O)N[C@@H]([C@@H](C)O)C(=O)N1)C(=O)O (single isomer, unassigned) [^64Cu-AP-2, ^64Cu-CB-TE1A1P–DBCO–Y3-TATE, metal not drawn] | 73 ± 7 | – | – | – | – | – | – | – | – | – | – |
| ^64Cu-CB-TE1A1P–Y3-TATE [^64Cu-1A1P] | – | 2.8 ± 0.4 | 0.19 ± 0.02 | significantly higher than both ^64Cu-AP-1 and ^64Cu-KP-1 at all time points | significantly higher tumor uptake than ^64Cu-KP-1 and ^64Cu-AP-1 | 95 | – | – | – | – | – |
| C[C@@H](O)[C@H](NC(=O)[C@@H]1CSSC[C@H](NC(=O)[C@@H](Cc2ccccc2)NC(=O)CCCCCn2nnc3c2-c2ccccc2N(C(=O)CCNC(=O)CCOCCOCCOCCOCCOCCC(=O)NCCCCC(C(=O)O)N2CCCN4CCN(CCCN(CP(=O)(O)O)CC4)CC2)Cc2ccccc2-3)C(=O)N[C@@H](Cc2ccc(O)cc2)C(=O)N[C@H](Cc2c[nH]c3ccccc23)C(=O)N[C@@H](CCCCN)C(=O)N[C@@H]([C@@H](C)O)C(=O)N1)C(=O)O (some centres unmarked) [^64Cu-KP-1, ^64Cu-CB-TE1K1P–PEG4–DBCO–Y3-TATE, metal not drawn] | – | 3.2 ± 0.2 | 0.21 ± 0.06 | – | – | 84 | significantly slower than the blood clearance of ^64Cu-1A1P | lower uptake in the liver than ^64Cu-AP-1 and ^64Cu-1A1P | < 1 | – | – |
| C[C@@H](O)[C@H](NC(=O)[C@@H]1CSSC[C@H](NC(=O)[C@@H](Cc2ccccc2)NC(=O)CCCCCn2nnc3c2-c2ccccc2N(C(=O)CCNC(=O)CN2CCCN4CCN(CCCN(CP(=O)(O)O)CC4)CC2)Cc2ccccc2-3)C(=O)N[C@@H](Cc2ccc(O)cc2)C(=O)N[C@H](Cc2c[nH]c3ccccc23)C(=O)N[C@@H](CCCCN)C(=O)N[C@@H]([C@@H](C)O)C(=O)N1)C(=O)O (single isomer, unassigned) [^64Cu-AP-3, ^64Cu-CB-TE1A1P–DBCO–Y3-TATE, metal not drawn] | – | – | – | – | – | – | – | – | – | slower internalization which was not saturated after 4 h | – |
| C[C@@H](O)[C@H](NC(=O)[C@@H]1CSSC[C@H](NC(=O)[C@@H](Cc2ccccc2)NC(=O)CCCCCn2nnc3c2-c2ccccc2N(C(=O)CCNC(=O)CN2CCCN4CCN(CCCN(CP(=O)(O)O)CC4)CC2)Cc2ccccc2-3)C(=O)N[C@@H](Cc2ccc(O)cc2)C(=O)N[C@H](Cc2c[nH]c3ccccc23)C(=O)N[C@@H](CCCCN)C(=O)N[C@@H]([C@@H](C)O)C(=O)N1)C(=O)O (single isomer, unassigned) [^64Cu-AP-1, ^64Cu-CB-TE1A1P–DBCO–Y3-TATE, metal not drawn] | 45 ± 3 | 4.6 ± 0.8 | 0.47 ± 0.18 | – | – | 63 | significantly slower than the blood clearance of ^64Cu-1A1P | – | < 1 | – | significantly higher than that of ^64Cu-KP-1 and ^64Cu-1A1P |
